Most compounds without a hit are left out; they make up all but 2% or so of the library.
MT1-MMP act inh = inhibitors of human MT1-MMP activation | AID 651647 | hit rate 0.061% among 360,000 | HT1080 RFP-PRO-GFP cells, GFP/RFP ratio fluorescence, overnight; percent of plate control window, DMSO zero | GFP/RFP ratio change, % at 20 µM;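 active = GFP/RFP ratio change of at least 30% with cell ATP level not reduced by more than half and red fluorescence within 50% of control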
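Read-out: GFP/RFP fluorescence ratio; Test system: RFP-PRO-GFP reporter HT1080 cells; Compound dosing: single-point 20 µM compound, 1% DMSO; Times: overnight compound exposure at 37 °C.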
Granule exo inh = lytic granule exocytosis inhibition | TALL-104 LAMP-1 surface exposure, flow cytometry; cells stimulated with thapsigargin and PMA | inhibition, % at 10 µM | hit rate 0.66% among 360,000;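 active = inhibition above about 55%, limit read from the data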
ABCB6 inh 2 = inhibitors of human ABC transporter ABCB6. K562-ABCB6 porphyrin accumulation, flow cytometry, 1 h; active compounds read low. fluorescence ratio to DMSO, % at 10 µM. hit rate 0.19% among 360,000. Q9NP58. AID 602162;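 active = fluorescence ratio to DMSO below 75%, the collection mean minus 3 SD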;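 note: signal is porphyrin accumulated inside mitochondria; lower ratio means ABCB6 inhibition with less porphyrin fluorescence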
DAGLB inhibitor = blocks human DAGLB lipase activity; Q8NCG7; HEK293T DAGLB membrane lysate, EnzChek fluorogenic substrate; inhibition, % at 5.17 µM; hit rate 0.059% among 340,000; AID 504411; in the data active = inhibition above about 34%
VLA-4 inh = inhibition in a human VLA-4 binding assay; P13612; VLA-4 expressing cells, ligand binding flow cytometry; inhibition, % (about 7 µM as worked out from the volumes in the protocol); hit rate 0.2% among 330,000; in the data active = inhibition above about 50%
Target sequence (P13612 whole entry, looked up): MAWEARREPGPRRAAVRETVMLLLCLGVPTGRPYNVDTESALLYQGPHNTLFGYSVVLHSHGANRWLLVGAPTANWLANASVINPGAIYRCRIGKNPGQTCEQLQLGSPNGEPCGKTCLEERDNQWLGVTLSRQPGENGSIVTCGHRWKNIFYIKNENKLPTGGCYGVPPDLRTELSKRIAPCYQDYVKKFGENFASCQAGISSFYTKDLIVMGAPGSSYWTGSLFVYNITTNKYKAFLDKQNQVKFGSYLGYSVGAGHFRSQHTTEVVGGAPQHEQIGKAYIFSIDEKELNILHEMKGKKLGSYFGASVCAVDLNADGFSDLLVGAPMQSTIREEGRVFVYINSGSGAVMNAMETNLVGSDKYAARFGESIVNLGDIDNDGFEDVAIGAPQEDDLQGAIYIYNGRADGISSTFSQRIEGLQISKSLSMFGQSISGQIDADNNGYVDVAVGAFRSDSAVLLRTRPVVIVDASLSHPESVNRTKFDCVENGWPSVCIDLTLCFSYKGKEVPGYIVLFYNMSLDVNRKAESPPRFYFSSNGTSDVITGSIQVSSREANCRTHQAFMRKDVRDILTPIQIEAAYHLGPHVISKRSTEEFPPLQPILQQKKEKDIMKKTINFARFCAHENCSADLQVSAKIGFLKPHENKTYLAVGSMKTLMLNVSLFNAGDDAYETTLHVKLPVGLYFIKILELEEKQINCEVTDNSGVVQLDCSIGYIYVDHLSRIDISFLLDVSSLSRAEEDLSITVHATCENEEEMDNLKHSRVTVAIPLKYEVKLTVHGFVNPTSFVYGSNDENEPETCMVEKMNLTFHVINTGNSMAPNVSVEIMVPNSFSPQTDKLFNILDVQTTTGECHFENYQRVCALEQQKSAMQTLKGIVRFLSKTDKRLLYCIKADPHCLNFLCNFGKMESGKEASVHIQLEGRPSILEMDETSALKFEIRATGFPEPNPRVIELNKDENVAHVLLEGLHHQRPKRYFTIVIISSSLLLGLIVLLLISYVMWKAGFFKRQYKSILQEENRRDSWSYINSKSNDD
FGF22 binding = FGF22 (human) thermal shift binding; recombinant FGF22 thermal shift, SYPRO orange fluorescence; percent of sucrose octasulfate shift, DMSO zero; activity (Tm shift, normalised), % at 9.99 µM; AID 651658; hit rate 1.5% among 340,000; Q9HCT0;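 active = mean Tm shift, scaled 0 neutral to 100 positive control, at about 1.3% or above, every replicate too, limit read from the data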
VLA-4 allo CP = human VLA-4 allosteric modulation in cherry picked compounds; inhibition, % at 6.7 µM; hit rate 2% among 1,300; shares compounds with VLA-4 inh; U937 cells, HUTS-21 LIBS mAb binding, flow cytometry; LDV ligand present at threefold Kd; in the data active = inhibition above about 40%
DAGLB inh conf = DAGLB (human) inhibition, confirmation screen. shares compounds with DAGLB inhibitor. HEK293T DAGLB membrane lysate, EnzChek fluorogenic substrate. inhibition, % at 5.17 µM. hit rate 73% among 190;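 active = mean inhibition over triplicate wells above a set limit taken from the primary lipase screen, cut at about 34% in these data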
ABCB6 inh CP1 = inhibitors of human ABC transporter ABCB6. shares compounds with ABCB6 inh 2. K562-ABCB6 porphyrin accumulation, flow cytometry, 1 h; active compounds read low. ratio response (% of DMSO), % at 10 µM. 700 tested, under 10 active;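 active = repeat-averaged ratio response below 75% of DMSO, the collection mean minus 3 SD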;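 note: median porphyrin fluorescence at 575 nm with 488 nm excitation from mitochondria; lower ratio means less porphyrin signal so ABCB6 inhibition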
MT1-MMP conf = MT1-MMP (human) activation inhibition, single-concentration validation; inhibition, % at 20 µM; HT1080 RFP-PRO-GFP cells, GFP and RFP fluorescence ratio, overnight; hit rate 10% among 200; shares compounds with MT1-MMP act inh;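 active = inhibition of at least 50% in the primary cell screen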
Hits are given with their value; i = inactive; nt = no result shown.

SMILES | MT1-MMP act inh | Granule exo inh | ABCB6 inh 2 | DAGLB inhibitor | VLA-4 inh | FGF22 binding | VLA-4 allo CP | others
COC(=O)[C@@H]1[C@@H](CO)[C@@H]2Cn3c(ccc(-c4ccccc4F)c3=O)[C@H]1N2Cc1ccncc1 | nt | nt | nt | nt | nt | i | nt
O=C(Cc1ccccc1)N1CCCCN2[C@H](CO)[C@@H](c3ccc(C#Cc4ccccc4)cc3)[C@@H]2C1 | nt | nt | nt | nt | nt | i | nt
COc1cc2c(cc1OC)-c1c(OC)c(OC)cc3c1[C@H](C2)N(C)CC3 | 50 | i | i | i | i | i | nt | MT1-MMP conf=i
COC(=O)[C@H]1[C@H](CO)[C@H]2Cn3c(ccc(-c4ccncc4)c3=O)[C@@H]1N2CCc1ccccc1 | nt | nt | nt | nt | nt | i | nt
COC(=O)[C@@H]1[C@@H](CO)[C@@H]2Cn3c(ccc(-c4cccnc4)c3=O)[C@H]1N2S(=O)(=O)c1ccccc1F | nt | nt | nt | nt | nt | i | nt
COc1cc(C(=O)OC2C[C@H]3CC[C@@H](C2)N3C)ccc1O (stereo not given in full) | i | i | i | i | i | i | i
COc1ccc(C(=O)OC2CC3CCC(C2)[N+]3(C)[O-])cc1OC (stereo not given) | i | i | i | i | i | i | i
C[N+]1=C(/C=C/Nc2ccccc2)C(C)(C)c2ccccc21 | 38 | i | i | i | i | nt | nt | MT1-MMP conf=i
O=C(Cc1cccnc1)N1CCCCN2[C@@H](CO)[C@@H](c3ccc(C#CC4CC4)cc3)[C@@H]2C1 | nt | nt | nt | nt | nt | i | nt
CCC(C)N1C(=O)/C(=C\c2ccc(N3CCCCCC3)cc2)C(=O)NC1=S (stereo not given) | 33 | i | i | i | i | nt | nt | MT1-MMP conf=i
CN1C(=O)/C(=C/c2ccc(Cl)s2)C(=O)NC1=S | i | i | i | i | i | i | nt
COc1cccc(-c2ccc([C@@H]3[C@@H](CO)N4CCCCN(C(=O)Cc5ccncc5)C[C@H]34)cc2)c1 | nt | nt | nt | nt | nt | i | nt
Cc1nnc2ccc(-c3cccc(C(F)(F)F)c3)nn12 | i | i | i | i | 63 | i | i
COC(=O)[C@@H]1[C@@H](CO)[C@@H]2Cn3c(ccc(-c4cncnc4)c3=O)[C@H]1N2S(=O)(=O)c1ccccc1C | nt | nt | nt | nt | nt | i | nt
O=C(O)[C@@H]1[C@@H](CO)[C@@H]2Cn3c(cccc3=O)[C@H]1N2C(=O)c1ccccc1 | nt | nt | nt | nt | nt | i | nt
C=C(C=O)CC1CC(O)[C@]2(C)OC3C[C@@H]4OC5C[C@]6(C)O[C@]7(C)CCC8OC9C[C@]%10(C)OC(/C(C)=C\CO)C(O)CC%10OC9CC(C)C8OC7CC6O[C@]5(C)C/C=C\C4OC3CC2O1 (stereo not given in full) | i | i | i | i | i | nt | nt
CCOc1cc2c(cc1OCC)-n1cccc1C(c1ccccc1OC)NC2 (stereo not given) | i | i | 73 | i | i | i | nt | ABCB6 inh CP1=i
C=C(C=O)C[C@@H]1C[C@H](O)C2OC3C[C@]4(C)OC5/C=C\CC6OC7C(CC=CCC6OC5CCCC4OC3CC2O1)OC1CC2OC3CC(=O)OC3C[C@@H](C)C[C@@]2(C)OC1C[C@@H]7C (stereo not given in full) | nt | nt | nt | nt | 60 | nt | 67
CCC(CO)(C(=O)OC1CC2CCC(C1)N2C)c1ccccc1 (stereo not given) | i | i | i | i | i | i | nt
O=C(O)[C@@H]1[C@@H](CO)[C@@H]2Cn3c(ccc(-c4cncnc4)c3=O)[C@H]1N2C(=O)NC1CCCC1 | nt | nt | nt | nt | nt | i | nt
COC(=O)CC1=C(C(=O)OC)C2(C(=O)Nc3c(C)cccc32)C(C#N)=C(N)O1 (stereo not given) | i | i | i | i | 107 | nt | i
COC(=O)[C@H]1[C@H](CO)[C@H]2Cn3c(ccc(/C=C/c4ccccc4)c3=O)[C@@H]1N2C(=O)C1CC1 | nt | nt | nt | nt | nt | i | nt
O=[N+]([O-])c1cc(O)c(O)c([N+](=O)[O-])c1 | i | i | i | 42 | i | i | nt | DAGLB inh conf=i
COc1cc(C(=O)OC2C[C@H]3CC[C@@H](C2)N3)ccc1O (stereo not given in full) | i | i | i | i | i | i | i
CC=Cc1ccc2n(c1=O)C[C@H]1[C@H](CO)[C@@H](C(=O)O)[C@@H]2N1S(=O)(=O)c1ccccc1F (mixture of isomers) | nt | nt | nt | nt | nt | i | nt
CN(C)CCN(CC1CCCN(Cc2ccccc2F)C1)C(=O)Cc1ccccc1F (stereo not given) | i | i | i | i | i | i | nt
COC(=O)[C@H]1[C@H](CO)[C@H]2Cn3c(ccc(C4=CCCCC4)c3=O)[C@@H]1N2CC1CC1 | nt | nt | nt | nt | nt | i | nt
Cc1ccsc1/C=C1\C(=O)NC(=S)N(C)C1=O | i | i | i | i | i | i | i
COC(=O)[C@H]1[C@H](CO)[C@H]2Cn3c(ccc(-c4ccccc4)c3=O)[C@@H]1N2S(=O)(=O)c1ccccc1C | nt | nt | nt | nt | nt | i | nt
CN1C2CCC1CC(OC(=O)c1cc(Cl)cc(Cl)c1)C2 (stereo not given) | i | i | nt | i | 93 | nt | i

Screens: PubChem, several laboratories
